# Test results published in article PMC3656968 (Journal of medicinal chemistry, 2013).
# Read-outs that look alike come from different tables or passages of the source. Marks after values point to notes of the source that are not given here.
# Assays:
# [1] = target: T1, human serum albumin (HSA) (Homo sapiens, UniProt P02768); assay: Ultrafiltration assay of binding to HSA; conditions: for % bound to 4.5% HSA: 0.1 mM probe, 4.5% w/v HSA in 50 mM HEPES, ultrafiltration; for binding to HSA on average: average of the diastereoisomers Gd(6a) and Gd(6b), 0.1 mM, 4.5% w/v HSA
# T1 sequence (P02768 25-609): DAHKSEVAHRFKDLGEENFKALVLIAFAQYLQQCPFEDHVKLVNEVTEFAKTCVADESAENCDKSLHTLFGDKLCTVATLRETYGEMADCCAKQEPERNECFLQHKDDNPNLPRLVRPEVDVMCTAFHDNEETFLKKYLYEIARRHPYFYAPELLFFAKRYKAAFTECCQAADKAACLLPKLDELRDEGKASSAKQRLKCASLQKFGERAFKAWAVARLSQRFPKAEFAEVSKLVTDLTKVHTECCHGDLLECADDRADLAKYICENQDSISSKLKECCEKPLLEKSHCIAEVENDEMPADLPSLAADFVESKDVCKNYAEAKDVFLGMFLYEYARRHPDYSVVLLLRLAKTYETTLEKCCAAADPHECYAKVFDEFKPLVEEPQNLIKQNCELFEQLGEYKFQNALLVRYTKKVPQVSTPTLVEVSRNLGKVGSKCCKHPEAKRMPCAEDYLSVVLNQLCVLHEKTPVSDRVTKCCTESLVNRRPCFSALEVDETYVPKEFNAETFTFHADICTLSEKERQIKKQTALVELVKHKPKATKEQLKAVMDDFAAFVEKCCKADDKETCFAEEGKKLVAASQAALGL
# How it was run: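 Complex at a constant 0.1 mM (50 mM HEPES, concentration by ICP-MS) with 4.5% w/v HSA, ultrafiltered through a 5000 MW cutoff membrane. Compared against the filtrate of an HSA-free solution. Unbound and total Gd measured directly by ICP-MS, and binding given as percent bound to HSA. Error estimated at ±10%.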
# [2] = Relaxivity in HEPES buffer in the absence of HSA; type: physicochemical; conditions: 50 mM HEPES buffer pH 7.4, 37 °C
# How it was run: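 Complex solid redissolved in 50 mM HEPES and filtered, with Gd concentration set by ICP-MS. Longitudinal relaxation (1/T1) measured at 0.47 and 1.41 T without HSA at 0.05-0.4 mM complex, in 50 mM HEPES pH 7.4 at 37 °C. r1 taken as slope of 1/T1 versus Gd concentration (mM). Error estimated at ±10% of value.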
# [3] = target: T1, human serum albumin (HSA); assay: Relaxivity in the presence of 4.5% w/v HSA; conditions: 50 mM HEPES buffer pH 7.4, 37 °C
# How it was run: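 Complex in 50 mM HEPES with 4.5% w/v HSA, pH 7.4, 37 °C, with Gd content quantified by ICP-MS. 1/T1 recorded at 0.47 and 1.41 T across several complex concentrations. Observed relaxivity is the slope of 1/T1 against Gd concentration (mM). Estimated error is ±10% of the measured value.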
# [4] = target: T1, human serum albumin (HSA); assay: T1 weighted MR image of samples with or without HSA; conditions: 0.1 mM compound, with or without 4.5 % w/v HSA
# How it was run: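 Samples of 0.1 mM compound, with or without 4.5% w/v HSA, imaged side by side with a T1-weighted sequence (TR/TE/flip angle 25 ms/4.7 ms/70°). Signal intensity read for each sample.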
# [5] = target: T1, human serum albumin (HSA); conditions: 0.1 mM probe, 4.5% w/v HSA; cited from earlier work
# [6] = absence of HSA, cited from earlier work
# [7] = target: T1, human serum albumin (HSA); conditions: cited from earlier work
Compound,% bound to 4.5% HSA [1] [%],binding to HSA on average [1] [%],r1^free ([2]; 0.47T) [mM⁻¹ s⁻¹],r1^free ([2]; 1.41T) [mM⁻¹ s⁻¹],r1^obs 4.5% HSA ([3]; 0.47T) [mM⁻¹ s⁻¹],r1^obs 4.5% HSA ([3]; 1.41T) [mM⁻¹ s⁻¹],signal / contrast in T1 weighted image with versus without HSA [4],% bound to 4.5% HSA [5] [% ^a],r1^free ([6]; 0.47T),r1^free ([6]; 1.41T),r1^obs 4.5% HSA ([7]; 0.47T),r1^obs 4.5% HSA ([7]; 1.41T)
"C[C@H](NC(=O)C(CN1CCN(CC(=O)O)CCN(CC(=O)O)CCN(CC(=O)O)CC1)NC(=O)C(N)Cc1cc(I)c(O)c(I)c1)c1ccccc1 (single isomer, unassigned) [Gd(6a)]",34,37,7.1,6.6,18.5,10.9,–,–,–,–,–,–
"C[C@H](NC(=O)C(CN1CCN(CC(=O)O)CCN(CC(=O)O)CCN(CC(=O)O)CC1)NC(=O)C(N)Cc1cc(I)c(O)c(I)c1)c1ccccc1 (single isomer, unassigned) [Gd(6b)]",39,37,6.8,6.1,18.4,11.7,–,–,–,–,–,–
"C[C@H](NC(=O)C(N)CN1CCN(CC(=O)O)CCN(CC(=O)O)CCN(CC(=O)O)CC1)c1ccccc1 (stereo partly drawn) [Gd(2), 2,2′,2″-(10-(2-amino-3-oxo-3-(((S)-1-phenylethyl)amino)propyl)-1,4,7,10-tetraazacyclododecane-1,4,7-triyl)triacetic acid]",7,–,4.8,3.9,7.1,5.9,–,–,–,–,–,–
"NC(Cc1cc(I)c(O)c(I)c1)C(=O)NC(CN1CCN(CC(=O)O)CCN(CC(=O)O)CCN(CC(=O)O)CC1)C(=O)O (stereo not drawn) [Gd(4), 2,2′,2″-(10-(2-(2-amino-3-(4-hydroxy-3,5-diiodophenyl)propanamido)-2-carboxyethyl)-1,4,7,10-tetraazacyclododecane-1,4,7-triyl)triacetic acid]",20,–,6.1,5.8,23.7,17.4,–,–,–,–,–,–
"COC(=O)CNC(=O)C(CN1CCN(CC(=O)O)CCN(CC(=O)O)CCN(CC(=O)O)CC1)NC(=O)C(N)Cc1cc(I)c(O)c(I)c1 (stereo not drawn) [Gd(5), 2,2′,2″-(10-(2-(2-amino-3-(4-hydroxy-3,5-diiodophenyl)propanamido)-3-((2-methoxy-2-oxoethyl)amino)-3-oxopropyl)-1,4,7,10-tetraazacy-clododecane-1,4,7-triyl)triacetic acid]",25,–,6.9,6.3,20.9,16.7,–,–,–,–,–,–
"O=C([O-])CN(CCN(CC(=O)[O-])C[C@H](COP(=O)([O-])OC1CCC(c2ccccc2)(c2ccccc2)CC1)N(CC(=O)[O-])CC(=O)[O-])CC(=O)[O-].[Gd+3].[H+].[H+].[H+] [MS-325, gadofosveset]",–,–,–,–,–,–,increased signal in presence of HSA,88,6.6 ^a mM^−1s^−1,5.5 ^a mM^−1s^−1,42 ^a mM^−1s^−1,23.8 ^a mM^−1s^−1
